ChEMBL document CHEMBL4689842, “EUbOPEN Chemogenomics Library wave 1” (2021)
Where “and” joins values, the source holds several entries; their conditions need not be identical. Equal entries are not always repeated.

Tested on: Fibroblast
Experiment: Multiplex assay against human fibroblast
Type: toxicity, cell-based
Details: 1 µM, compound concentration 1 uM
Summary of the method: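 Per cents of healthy-nucleus cells form the tubulin, mitochondrial-mass and membrane-permeability phenotype values. Live cells were stained at seeding with Hoechst33342, BioTracker Green Microtubule Cytoskeleton Dye, MitoTracker Red and Annexin V Alexa Fluor 680. After compound addition they were imaged on a CQ1 microscope at 37°C and 5% CO2, and CellPathfinder machine-learning gating split them into Hoechst high-intensity objects or normal cells, normal cells into healthy, pyknosed or fragmented nuclei, and pyknosed cells into mitotic or apoptotic.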

Cn1cc(C2=C(c3cn(C4CCN(Cc5ccccn5)CC4)c4ccccc34)C(=O)NC2=O)c2ccccc21 [ENZASTAURIN]
Population Apoptotic (%) (12 h, replicate 1): 79% and 42%
Population Fragmented Nuclei (%) (12 h, replicate 1): 34% and 40%
Population Healthy Nuclei (%) (12 h, replicate 1): 49% and 35%
Population Membrane Permeable-Phenotype (%) (12 h, replicate 1): 8% and 7%
Population Mitotic Cells (%) (12 h, replicate 1): 20% and 57%
Population Normal (%) (12 h, replicate 1): 84% and 33%
Population Pyknosed Nuclei (%) (12 h, replicate 1): 15% and 23%
Total Cell Count (12 h, replicate 1): 220 and 479
Population Apoptotic (%) (12 h, replicate 2): 66% and 55%
Population Fragmented Nuclei (%) (12 h, replicate 2): 70% and 45%
Population Healthy Nuclei (%) (12 h, replicate 2): 19% and 34%
Population Hoechst High Intensity Objects (%) (12 h, replicate 2): 30% and 51%
Population Membrane Permeable-Phenotype (%) (12 h, replicate 2): 16% and 0%
Population Mitochondria Different-Phenotype (%) (12 h, replicate 2): 25% and 60%
Population Mitotic Cells (%) (12 h, replicate 2): 33% and 44%
Population Normal (%) (12 h, replicate 2): 69% and 48%
Population Pyknosed Nuclei (%) (12 h, replicate 2): 9% and 20%
Total Cell Count (12 h, replicate 2): 88 and 91
Population Apoptotic (%) (24 h, replicate 1): 64% and 73%
Population Fragmented Nuclei (%) (24 h, replicate 1): 47% and 27%
Population Healthy Nuclei (%) (24 h, replicate 1): 23% and 58%
Population Membrane Permeable-Phenotype (%) (24 h, replicate 1): 6% and 3%
Population Mitotic Cells (%) (24 h, replicate 1): 35% and 26%
Population Normal (%) (24 h, replicate 1): 28% and 83%
Population Pyknosed Nuclei (%) (24 h, replicate 1): 28% and 13%
Total Cell Count (24 h, replicate 1): 427 and 225
Population Apoptotic (%) (24 h, replicate 2): 33% and 90%
Population Fragmented Nuclei (%) (24 h, replicate 2): 67% and 50%
Population Healthy Nuclei (%) (24 h, replicate 2): 26% and 19%
Population Hoechst High Intensity Objects (%) (24 h, replicate 2): 34% and 50%
Population Membrane Permeable-Phenotype (%) (24 h, replicate 2): 7% and 14%
Population Normal (%) (24 h, replicate 2): 65% and 49%
Total Cell Count (24 h, replicate 2): 75 and 73
